The list is not random: actives were taken first. Their share in the collection is about 2.9%.
TAG inh: inhibitors of triacylglycerol accumulation, primary screen, cell-based, uHTS, fluorescence, H9c2; H9c2 cells, Nile Red lipid (TAG) fluorescence; cells loaded with 200 µM oleic acid; inhibition, % at 12.5 µM; 0.66% of 230,000 active; AID 651582, 2012;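 active = pattern-corrected inhibition of lipid staining of at least 50% with the nuclear-stain viability signal not falling by more than 50%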
MC4R antag cAMP: MC4R antagonists of cAMP signaling, primary screen, cell-based, TR-FRET, antagonist arm of biased-ligand search | inhibition, % at 6.5 µM | MC4R-expressing cells, MTII-stimulated cAMP, LANCE TR-FRET | 0.48% of 360,000 active;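 active = inhibition above its plate's cutoff, the mean of tested wells on that plate plus 3 SD, cut at about 29% in these data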
Target sequence (P32245 whole entry, looked up): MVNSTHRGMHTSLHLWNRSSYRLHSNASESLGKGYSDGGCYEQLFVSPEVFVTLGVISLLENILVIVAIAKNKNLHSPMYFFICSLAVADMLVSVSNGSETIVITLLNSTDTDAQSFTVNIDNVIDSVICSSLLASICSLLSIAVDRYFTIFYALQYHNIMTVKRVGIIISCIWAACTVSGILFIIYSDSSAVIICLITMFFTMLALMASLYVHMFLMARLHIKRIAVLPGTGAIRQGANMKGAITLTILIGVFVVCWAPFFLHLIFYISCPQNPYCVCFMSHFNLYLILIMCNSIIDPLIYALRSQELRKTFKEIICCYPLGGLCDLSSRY
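System: U2OS cells stably expressing human melanocortin 4 receptor (MC4R). Reagent: Melanotan II challenge after compound preincubation. Doses: 6.5 µM. Times: 30-min compound, 1-h challenge, 1-h detection, room temperature. Measured by: TR-FRET with Eu-cAMP and labeled anti-cAMP, 671 nm. Replicates: singlicate.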
MC4R barr agon: MC4R agonists recruiting beta-arrestin, primary screen, cell-based, luminescence, agonist arm of biased-ligand search; Melanocortin receptor 4 (Homo sapiens), P32245; U2OS MC4R beta-arrestin complementation; percent of melanotan II response, DMSO zero; activation, % at 8.9 µM; 0.98% of 360,000 active;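 active = activation above a per-plate cutoff, the mean activation of sample wells on that plate plus 3 SD, cut at about 8% in these data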
Calb FLC: C. albicans growth inhibition with fluconazole, primary screen, CaCi-2 strain, Alamar Blue fluorescence | 0.57% of 300,000 active | AID 1979, 2009 | growth inhibition, % (test concentration not listed) | C. albicans CaCi-2 + fluconazole, 48 h;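 active = growth inhibition above about 58% in most replicates, limit read from the data, passing the limit was not always enough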;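 note: all wells also contain fluconazole at 8 µg/ml as a sub-toxic cotreatment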
Efflux pump inh: inhibitors of Candida efflux pumps in yeast, primary screen, S. cerevisiae, Nile Red, multiplex | S. cerevisiae Candida pump triplex | inhibition, % at 10 µM | 0.44% of 330,000 active | AID 485275, 2010;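 active = plate passing quality check with inhibition over a set limit, or well fluorescence over plate mean plus 4 SD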;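 note: Nile Red retained in pooled yeast measured as flow cytometry median fluorescence; higher means more Nile Red kept so more efflux inhibition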
GalR3 antagonist: GalR3 antagonists in HEK293 cells, primary screen, cell-based, fluorescence readout; AID 651719, 2012; inhibition, % at 3 µM; HEK293 GalR3-CNG cAMP membrane potential fluorescence; galR3 body fused to GalR1 C-terminus; Galanin receptor type 3 (Homo sapiens), O60755; 0.44% of 360,000 active;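 active = inhibition above the screen-wide average plus 3 SD, cut at about 13% in these data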;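 note: forskolin and galanin both at EC90 stimulate the cells; cAMP rise reported by CNG channel membrane potential dye signal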
Target sequence (O60755 1-299 limits assumed): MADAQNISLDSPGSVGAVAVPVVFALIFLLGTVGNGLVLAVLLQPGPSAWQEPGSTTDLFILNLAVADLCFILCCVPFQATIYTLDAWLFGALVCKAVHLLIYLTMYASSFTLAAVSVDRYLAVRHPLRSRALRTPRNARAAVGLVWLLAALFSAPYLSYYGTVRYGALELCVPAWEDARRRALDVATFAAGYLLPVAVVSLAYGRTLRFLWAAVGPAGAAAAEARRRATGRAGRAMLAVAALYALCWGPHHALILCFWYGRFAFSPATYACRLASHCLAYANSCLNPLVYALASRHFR
H9c2 TAG conf: triacylglycerol accumulation inhibitors, retest, confirmation, cell-based, single concentration, Nile Red fluorescence, H9c2. shares compounds with TAG inh. inhibition, % at 12.5 µM. 71% of 990 active. AID 651629, 2012. H9c2 lipid accumulation; cells loaded with 200 µM oleic acid;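 active = mean inhibition across replicates of 40% or more; inactive = mean inhibition below 40%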
GalR3 antag conf: GalR3 antagonist hit confirmation, cell-based, fluorescence, triplicate. shares compounds with GalR3 antagonist. HEK293 GalR3 CNG cAMP biosensor, membrane potential fluorescence; galR3 fused to GalR1 carboxy tail; challenged with forskolin and galanin at EC90. inhibition, % at 3 µM. 59% of 1,600 active;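 active = inhibition above the primary screen's cutoff, the mean inhibition of all screened compounds plus 3 SD, cut at about 13% in these data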
CNG parental: nonspecific cAMP agonists in parental HEK-CNG cells, counter-screen for GalR3 antagonist project, cell-based, fluorescence, high throughput; 10% of 1,600 active; shares compounds with GalR3 antagonist; activation, % at 3 µM; AID 652268, 2013; HEK293-CNG parental cells, cAMP membrane potential fluorescence; normalised: DMSO wells 0%, forskolin wells 100%; in the data active = activation above about 1.3%
A number is an active result; - = inactive; . = not tested or not shown.

SMILES | TAG inh | MC4R antag cAMP | MC4R barr agon | Calb FLC | Efflux pump inh | GalR3 antagonist | H9c2 TAG conf | others
OC(c1cc(F)cc(Cl)c1)c1ncc(-c2cccc(C(F)(F)F)c2)[nH]1 (stereo not given) | - | - | - | . | . | - | .
N#CC1(NC(=O)CN2C(=O)c3ccccc3C2=O)CCCCC1 | - | - | - | . | - | - | .
CCC1CCCCN1C(=O)c1cc(COc2ccc3ncccc3c2)on1 (stereo not given) | - | - | - | - | - | 71 | . | GalR3 antag conf=112;CNG parental=-
S=c1[nH]nc(-c2cccnc2)o1 | - | - | - | - | - | - | .
CC(=O)NCCCc1nc2ccccc2n1Cc1cc(C)ccc1C | . | - | - | - | - | - | .
O=C(CSc1cccc2cccnc12)Nc1cccc(S(=O)(=O)N2CCOCC2)c1 | - | - | - | - | - | - | .
CCCCCOc1ccc(NC(=O)CSc2cccc3cccnc23)cc1 | 57.5 | - | - | - | - | - | 55.6
O=C(CN1CCC(c2nc3ccccc3s2)CC1)NCc1cccs1 | . | - | - | - | - | 78 | . | GalR3 antag conf=76;CNG parental=1.8
Cc1ccc(C(=O)Nc2cccc(C(F)(F)F)c2)cc1NC(=O)c1c[nH]c2cc(C(F)(F)F)ccc2c1=O | - | - | - | . | - | - | .
COC(=O)[C@]12CCCCC=C1N(Cc1cccc3ccccc13)C(=O)[C@H](CC(=O)NCc1ccc(OC)c(OC)c1)C2 | . | . | . | . | . | 14 | . | GalR3 antag conf=76;CNG parental=-
COCCCNC(=O)C(=O)Nc1ccc2c(c1)N(S(=O)(=O)c1cccs1)CCC2 | 54 | - | - | - | - | 16 | 61 | GalR3 antag conf=-;CNG parental=2.1
CCOc1ccccc1C(=O)OCC(=O)Nc1ncc(C(F)(F)F)cc1Cl | . | - | - | - | - | - | .
CC1CCN(C(=O)c2[nH]cnc2C(=O)N(C)CCO)CC1 | . | . | . | . | . | - | .
O=C(CSc1cccc2cccnc12)Nc1ccc(S(=O)(=O)N2CCOCC2)cc1 | 72 | - | - | - | - | - | 57
N#CCC(=O)N/N=C/c1cn(Cc2ccc(Cl)c(Cl)c2)c2ccccc12 | 73 | - | 20 | - | - | - | 58
COC(=O)C1=C(C)N(CC(C)C)C(=S)NC1c1ccc(-c2ccccc2)cc1 (stereo not given) | . | . | . | . | . | - | .
NC(Cc1ccc(F)cc1)c1csc(Nc2ccc(C(F)(F)F)cn2)n1 (stereo not given) | 90 | - | - | . | . | - | 74
Nc1[nH]c(C(=O)c2ccccc2)c(-c2cccc3ccccc23)c1C(=O)NCc1ccc(F)c(F)c1 | . | . | . | . | . | - | .
COC(=O)C1CCN(C2CN(Cc3ccc(F)cc3)S(=O)(=O)C2)CC1 (stereo not given) | . | . | . | . | . | - | .
Cc1ccccc1NC(=O)N1CCCC1C(=O)NCc1cccs1 (stereo not given) | - | - | - | - | - | . | . | GalR3 antag conf=-;CNG parental=-
COCCN1C(=O)[C@H]2C[C@@]13O[C@H](c1ccc(C(F)(F)F)cc1)N=C3C[C@H](c1ccccc1)[C@H]2C | . | . | . | . | . | - | .
COc1cccc(-c2cc(C(=O)Nc3ccc(N(C)C(C)=O)cc3)c3cc(Br)ccc3n2)c1 | 50 | - | - | - | - | 19 | 57 | GalR3 antag conf=-;CNG parental=1.4
CCOC(=O)c1[nH]c2ccc(OCC)cc2c1NC(=O)CN1CCN(c2ccccc2)CC1 | 58 | - | - | - | - | - | 41
O=C(Nc1ccccc1)c1nn(-c2cccc(C(F)(F)F)c2)ccc1=O | - | - | - | - | - | 45 | . | GalR3 antag conf=50;CNG parental=-
Cn1nnnc1Sc1ncnc2scc(-c3ccc(-c4ccccc4)cc3)c12 | 59.4 | - | - | . | - | - | -
SMILES | TAG inh | MC4R antag cAMP | MC4R barr agon | Calb FLC | Efflux pump inh | GalR3 antagonist | H9c2 TAG conf | others
COC(=O)Cc1nnn2c1[C@H](C)[C@@H](OC)c1ccccc1-2 | . | . | . | . | . | - | .
COc1ccc(CNC(=O)/C=C/c2ccc(OCCCF)cc2)cc1 | 55.6 | - | - | - | - | - | -
Cc1c(C#N)c(N)nc2c3c(sc12)NC(=O)CC3c1ccc(Cl)cc1 (stereo not given) | - | - | - | - | - | 24.8 | . | GalR3 antag conf=47.9;CNG parental=-
CC(Nc1nc(-c2ccccc2O)nc2ccccc12)c1ccccc1 (stereo not given) | - | - | - | - | - | - | .
CCN1C(=O)[C@H]2[C@@H](c3ccc(C(F)(F)F)cc3)N[C@]3(CCCN(CC4CCCCC4)C3=O)[C@H]2C1=O | - | - | - | . | . | - | .
c1ccc(-c2nc(SCc3nc4ccccc4[nH]3)c3oc4ccccc4c3n2)cc1 | 74 | - | - | . | - | - | 88
CN(Cc1ccccc1)C(=O)c1ccc(Nc2nc(C(N)COCc3ccccc3)cs2)nc1 (stereo not given) | - | - | - | . | . | - | .
CCCCCCCCCC[n+]1cccc2c3ccccc3ccc21 | - | - | 49.2 | 100.8 | . | 49.8 | . | GalR3 antag conf=50.6;CNG parental=8.2
COc1cccc(-c2oc3c(c2C#CC2(N)CCCCC2)C(O)CCC3)c1 (stereo not given) | . | . | . | . | . | - | .
COc1ccc(OC)c(NS(=O)(=O)c2ccc(N3CCCC3=O)cc2)c1 | 56.5 | - | - | - | - | - | 42.1
CCC(=O)Nc1nonc1-c1nc2ccccc2n1Cc1cccc2ccccc12 | 50.3 | - | - | - | - | - | 65.1
CCC[C@@H](CN[C@@H](CNC)[C@H](C)CC)NCC1CCC(C(C)(C)C)CC1 (stereo not given in full) | 127 | - | - | - | - | - | 89

Screens deposited in PubChem by several laboratories.
